Assay results from different studies.
Protocols differ between the studies behind these lines.
Target: Mitogen-activated protein kinase kinase kinase 2 (MAP3K2, Homo sapiens, UniProt Q9Y2U5)
One construct used (Q9Y2U5 1-619): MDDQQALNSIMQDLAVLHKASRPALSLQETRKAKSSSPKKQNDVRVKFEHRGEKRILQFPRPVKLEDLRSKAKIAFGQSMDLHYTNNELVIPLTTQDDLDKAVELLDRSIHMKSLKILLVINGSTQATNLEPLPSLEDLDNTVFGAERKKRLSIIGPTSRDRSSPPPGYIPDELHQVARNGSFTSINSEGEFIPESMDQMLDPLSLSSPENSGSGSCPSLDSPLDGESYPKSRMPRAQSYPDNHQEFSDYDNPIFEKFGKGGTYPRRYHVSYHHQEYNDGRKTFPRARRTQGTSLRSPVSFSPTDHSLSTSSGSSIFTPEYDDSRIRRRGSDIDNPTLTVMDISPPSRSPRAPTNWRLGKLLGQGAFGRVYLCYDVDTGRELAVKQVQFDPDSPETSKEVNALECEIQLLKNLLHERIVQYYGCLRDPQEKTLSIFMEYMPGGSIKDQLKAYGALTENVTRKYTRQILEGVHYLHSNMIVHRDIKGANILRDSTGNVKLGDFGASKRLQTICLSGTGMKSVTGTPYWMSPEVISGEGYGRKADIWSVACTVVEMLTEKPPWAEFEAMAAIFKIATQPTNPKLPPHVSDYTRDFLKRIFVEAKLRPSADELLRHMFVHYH

SMILES	test	setting	measurement	value
C#Cc1cc(-c2cc(Nc3nc(N[C@@H](C)c4ccc(F)cn4)ncc3Cl)n[nH]2)ccc1C=O	enzyme activity, inhibitor	0.2 µM	inhibition	55.2%
Cc1cc(O)c(-c2ccc([C@@H](C)CN(C)C)cc2)c2c1[nH]c(=O)c1sccc12	enzyme activity, inhibitor	0.1 µM	inhibition	-1.76%
COc1ccc2oc(-c3ccc4nc(N)oc4c3)c/c(=N\c3ccccc3NC(=O)CCN)c2c1	binding	1 µM	remaining binding	101%
CN1CCN(C(=O)c2ccc(NC(=O)Nc3ccc(N(C)c4ccnc(Nc5ccc(CS(C)(=O)=O)cc5)n4)cc3)cc2)CC1	binding, competition with immobilised ligand	1 µM	remaining binding	38%
CC(C)S(=O)(=O)c1ccc2nccc(Nc3ccc4sc(C5CCCC5)nc4c3)c2c1	enzyme activity, inhibitor	1 µM	activity vs control	103%
CCCCC(=O)Nc1ccc(-c2ccc3ncn(CCC)c(=O)c3c2)cn1	binding, competition with immobilised ligand	0.5 µM	remaining binding	100%
CO[C@@H]1[C@H](N(C)C(=O)c2ccccc2)C[C@H]2O[C@]1(C)n1c3ccccc3c3c4c(c5c6ccccc6n2c5c31)C(=O)NC4	enzyme activity, inhibitor	1 µM	inhibition	94%
COc1ccc2[nH]c3c4[nH]c5ccc(OC)cc5c4c4c(c3c2c1)C(=O)NC4=O	binding, competition with immobilised ligand	1 µM	remaining binding	85%
C1=C/COCc2cc(ccc2OCCN2CCCC2)Nc2nccc(n2)-c2cccc(c2)COC/1	binding	0.1 µM	remaining binding	38%
C=CC(=O)N1CCC([C@@H]2CCNc3c(C(N)=O)c(-c4ccc(Oc5ccccc5)cc4)nn32)CC1	enzyme activity, inhibitor	1 µM	inhibition	39%
